The list is not random: actives were taken first. Their share in the collection is about 1.8%.
TLR9-MyD88 block: TLR9-MyD88 interaction inhibition; inhibition, % at 4.98 µM; CHO BLA complementation TLR9-MyD88, CCF4 FRET ratio; AID 504734; 0.21% of 340,000 active;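 active = inhibition above the mean over all tested compounds plus 3 SD, cut at about 21% in these data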
NOD2-RIPK2 inh: inhibitors of human NOD2-RIPK2 interaction | inhibition, % at 4.98 µM | CHO BLA complementation NOD2-RIPK2, CCF4 ratio | 0.38% of 360,000 active | AID 624267; in the data active = inhibition above about 21%
TLR4 MyD88 comp: inhibitors of human TLR4-MyD88 binding; O00206+Q99836; HeLa CL3-4 TLR4/MyD88 BLA complementation, FRET ratio; inhibition, % at 8.4 µM; 0.18% of 200,000 active; in the data active = inhibition above about 25%
MC4R antagonist: blocks human MC4R cAMP signaling; P32245; MC4R-expressing cells, MTII-stimulated cAMP, LANCE TR-FRET; inhibition, % at 6.5 µM; 0.48% of 360,000 active; AID 540295;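 active = inhibition above its plate's cutoff, the mean of tested wells on that plate plus 3 SD, cut at about 29% in these data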
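System: U2OS-MC4R stable cell line; Technique: Eu-cAMP/anti-cAMP TR-FRET, emission 671 nm; Repeats: single well per compound; Also added: Melanotan II; Dosing: one concentration, 6.5 µM nominal; Schedule: 30-min compound, 1-h challenge, 1-h detection, room temperature.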
MC4R barr agon: human MC4R agonism via beta-arrestin; U2OS MC4R beta-arrestin complementation, luminescence; percent of melanotan II response, DMSO zero; 0.98% of 360,000 active; activation, % at 8.9 µM;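 active = activation above a per-plate cutoff, the mean activation of sample wells on that plate plus 3 SD, cut at about 8% in these data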
cAMP nonselect: nonselective cAMP signaling inhibitor, MC4R antagonist counter-screen | shares compounds with MC4R antagonist | parental U2OS, forskolin cAMP, LANCE TR-FRET | inhibition, % at 6.5 µM | 26% of 1,600 active | AID 602193;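 active = mean inhibition over triplicates above the low-control well mean plus 3 SD, set per campaign, cut at about 13% in these data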;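 also: signal is single emission at 671 nm which falls as cellular cAMP rises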
MC4R cAMP antag: human MC4R cAMP antagonism confirmation. 27% of 1,600 active. shares compounds with MC4R antagonist. MC4R-expressing cells, MTII-stimulated cAMP, TR-FRET. inhibition, % at 6.5 µM. AID 602195; in the data active = inhibition above about 29%
MC4R barr conf: human MC4R beta-arrestin agonism confirmation; shares compounds with MC4R barr agon; U2OS MC4R beta-arrestin recruitment, luminescence; scaled DMSO 0%, Melanotan II 100%; activation, % at 8.9 µM; 31% of 2,400 active; AID 602192;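 active = mean activation across replicates above the hit cutoff set in the earlier primary screen, cut at about 8% in these data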
MOR-DOR barr ag: OPRM1-OPRD1 heterodimer agonism counter-screen; shares compounds with MC4R barr agon; U2OS PathHunter beta-arrestin, beta-gal luminescence; percent of deltorphin B response, DMSO zero; activation, % at 9.2 µM; 5.8% of 2,400 active;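 active = mean activation across replicates exceeds the hit threshold derived in the earlier primary screen, cut at about 18% in these data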
NOD2 RIPK2 conf: confirmation of human NOD2-RIPK2 interaction inhibitors | shares compounds with NOD2-RIPK2 inh | CHO cells, NOD2-RIPK2 BLA complementation, CCF4 FRET | inhibition, % at 4.98 µM | 70% of 1,200 active | AID 624370;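 active = mean inhibition across replicates above a set limit taken from the earlier primary screen, cut at about 21% in these data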
BLA counter: NOD2-RIPK2 counterscreen BLA reporter activity; CHO BLA reporter, CCF4 FRET ratio; shares compounds with NOD2-RIPK2 inh; AID 624371; 57% of 1,200 active; inhibition, % at 4.98 µM;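 active = mean inhibition above the low-control mean inhibition plus three low-control SD, cut at about 11% in these data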
Each line names hits and unclear results; the compound was inactive in the other large screens (follow-up assays come after a bar, where shown).

CN1CCN(C(=O)C2=C[C@H](c3ccc(C(F)(F)F)cc3)C[C@H](OCc3ccc(CO)cc3)O2)CC1	none
Cc1cc(O)c(C(C)C)cc1C1(c2cc(C(C)C)c(O)cc2C)OC(=O)c2ccccc21	MC4R antagonist 30.8, MC4R barr agon 18.9 (no result: TLR4 MyD88 comp) | cAMP nonselect inactive | MC4R cAMP antag 28.8 | MC4R barr conf 8.6 | MOR-DOR barr ag inactive
Cc1c(Cl)sn(-c2ccc(Cl)cc2)c1=O	NOD2-RIPK2 inh 29.0, MC4R antagonist 72.8 | cAMP nonselect inactive | MC4R cAMP antag 69.9 | NOD2 RIPK2 conf 89.1 | BLA counter 28.3
Cc1ccc(CS(=O)(=O)c2ncc(Cl)c(C(=O)Nc3nnc(C(C)C)s3)n2)cc1	NOD2-RIPK2 inh 48.0, MC4R antagonist 51.2 (no result: TLR4 MyD88 comp) | cAMP nonselect 24.0 | MC4R cAMP antag 40.9 | NOD2 RIPK2 conf 44.8 | BLA counter 30.8
COc1cc(NC(=O)CN2C(=O)CN(C)C2=O)c(C)cc1[N+](=O)[O-]	none
N#CC1=CC2CN(Cc3ccccc3)C1C1C(=O)N(c3ccccc3)C(=O)C21 (centres undefined)	none (no result: TLR4 MyD88 comp)
O=C(Nc1nc2ccc(SC(F)F)cc2s1)c1ccc(NS(=O)(=O)c2ccc(F)c(F)c2)cc1	MC4R antagonist 37.5, MC4R barr agon 35.0 | cAMP nonselect inactive | MC4R cAMP antag inactive | MC4R barr conf 33.8 | MOR-DOR barr ag inactive
O=C(/C=C/c1ccccc1)NC(=S)Nc1ccccc1	none (no result: TLR4 MyD88 comp)
CCCCNc1c(-c2cccc(-c3cc(C(C)=O)cs3)c2)nc2ccc(C)cn12	MC4R antagonist 50.2, MC4R barr agon 19.1 (no result: TLR4 MyD88 comp) | cAMP nonselect inactive | MC4R cAMP antag inactive | MC4R barr conf 23.8 | MOR-DOR barr ag inactive
O=C(CNC(=O)c1ccccc1)OCN1C(=O)c2ccccc2C1=O	MC4R antagonist 31 (no result: TLR4 MyD88 comp) | cAMP nonselect 14 | MC4R cAMP antag inactive
CC(C)c1nnc(NC(=O)c2nc(S(=O)(=O)Cc3ccc(F)cc3)ncc2Cl)s1	NOD2-RIPK2 inh 25.4, MC4R antagonist 56.0 (no result: TLR4 MyD88 comp) | cAMP nonselect 15.6 | MC4R cAMP antag 39.2 | NOD2 RIPK2 conf 25.0 | BLA counter 18.3
O=C1c2cc([N+](=O)[O-])ccc2-c2cc(Br)c(N=C(NO)C(F)(F)F)cc21	MC4R antagonist 34.7, MC4R barr agon 13.6 (no result: TLR4 MyD88 comp) | cAMP nonselect inactive | MC4R cAMP antag inactive | MC4R barr conf 13.1 | MOR-DOR barr ag inactive
N#CC1=C(SCC(=O)Nc2ccc(C(=O)O)cc2)NC(=O)CC1c1ccco1 (centres undefined)	none (no result: TLR4 MyD88 comp)
CC(C)(C)C1CCC(=NNC(=O)c2cc3c(s2)CCCC3)CC1 (centres undefined)	none
COC(=O)c1cc(Nc2cc(C)c3ccc(O)cc3n2)cc(C(=O)OC)c1	none (no result: TLR4 MyD88 comp)
Cc1ccc(OCC(=O)NC(=S)Nc2ccc3c4c(cccc24)CC3)cc1	MC4R antagonist 38.7, MC4R barr agon 13.3 | cAMP nonselect inactive | MC4R cAMP antag inactive | MC4R barr conf 12.4 | MOR-DOR barr ag inactive
CCOC(=O)c1c(-n2cnnn2)sc2c1CCCC2	none (no result: TLR4 MyD88 comp)
Cc1ccc(S(=O)(=O)NCc2ccccc2)cc1C(=O)N(C)CC(=O)Nc1c(Cl)cccc1Cl	none (no result: TLR4 MyD88 comp)
O=C(NCc1ccccc1)c1nc(S(=O)(=O)Cc2ccccc2)ncc1Cl	NOD2-RIPK2 inh 52.6, MC4R antagonist 47.9 (no result: TLR4 MyD88 comp) | cAMP nonselect 33.8 | MC4R cAMP antag 59.9 | NOD2 RIPK2 conf 53.8 | BLA counter 13.9
O=C1c2ccccc2NC(c2ccccc2Br)N1CCCN1CCOCC1 (centres undefined)	MC4R antagonist 29 | cAMP nonselect inactive | MC4R cAMP antag inactive
CCc1nnc(NC(=O)c2nc(S(=O)(=O)Cc3cccc(C)c3)ncc2Cl)s1	NOD2-RIPK2 inh 34.2, MC4R antagonist 38.7 (no result: TLR4 MyD88 comp) | cAMP nonselect 19.8 | MC4R cAMP antag 32.4 | NOD2 RIPK2 conf 28.1 | BLA counter 19.4
COc1cccc(C(=O)C(C#N)=C(SC)SC)c1	MC4R antagonist 42.2, MC4R barr agon 24.1 (no result: TLR4 MyD88 comp) | cAMP nonselect inactive | MC4R cAMP antag inactive | MC4R barr conf 13.6 | MOR-DOR barr ag 19.4
O=C(CSc1ccccc1Cl)NC1CCCc2ccccc21 (centres undefined)	none
COc1ccc(-n2c(=O)c3c(C)c(C)sc3n(Cc3ccc(F)cc3)c2=O)c(OC)c1	none
CC(C)OP(=O)(OC(C)C)/C(C=O)=N\Nc1ccc([N+](=O)[O-])cc1	MC4R antagonist 39 (no result: TLR4 MyD88 comp) | cAMP nonselect inactive | MC4R cAMP antag inactive
COc1ccccc1CNC(=O)CN(CCc1ccccc1)S(C)(=O)=O	none
O=C1c2ccccc2C(=O)N1CCCCN(C(=O)c1cc2ccccc2oc1=O)c1ccc(F)cc1F	none
O=C(Nc1ccc(-c2nc3ccccc3o2)cc1)c1ccc2c(c1)OCO2	MC4R antagonist 29.6, MC4R barr agon 20.0 | cAMP nonselect inactive | MC4R cAMP antag inactive | MC4R barr conf 11.9 | MOR-DOR barr ag inactive
CC(OC(=O)CCNS(=O)(=O)c1cccs1)C(=O)Nc1ccc(S(N)(=O)=O)cc1 (centres undefined)	none (no result: TLR4 MyD88 comp)
O=Nc1c(-c2c(O)[nH]c3cc(Br)ccc23)[nH]c2ccccc12	MC4R antagonist 61.9, MC4R barr agon 14.1 (no result: TLR4 MyD88 comp) | cAMP nonselect inactive | MC4R cAMP antag 55.9 | MC4R barr conf inactive | MOR-DOR barr ag inactive
Cc1cc(C)c(S(=O)(=O)N2CCN(C(=O)c3cc4ccccc4o3)CC2)c(C)c1	none (no result: TLR4 MyD88 comp)
Cc1cccc(CS(=O)(=O)c2ncc(Cl)c(C(=O)Nc3nnc(C(C)C)s3)n2)c1	NOD2-RIPK2 inh 41.1, MC4R antagonist 57.9 (no result: TLR4 MyD88 comp) | cAMP nonselect 27.1 | MC4R cAMP antag 53.8 | NOD2 RIPK2 conf 35.3 | BLA counter 27.7
COc1ccc(C(=O)C(CN2CCCC2)c2ccccc2)cc1 (centres undefined)	none
NC(Cc1ccccc1)c1csc(NC(=O)Nc2ccccc2Oc2ccccc2)n1 (centres undefined)	none (no result: TLR9-MyD88 block, TLR4 MyD88 comp)
O=C(NC(=S)Nc1ccc(NC(=O)c2ccco2)cc1)c1ccccc1	none

From PubChem
